From ChEMBL document CHEMBL1141177, “The novel L- and D-amino acid derivatives of hydroxyurea and hydantoins: synthesis, X-ray crystal structure study, and cytostatic and antiviral activity evaluations” (J Med Chem, 2005)
In brackets after ≈: the same amount, converted by molar mass.

Tests used:
MOLT-4 = assay: Inhibition of human T-lymphocyte cell line (Molt4/C8) growth; format: functional, cell-based
WI-38 = assay: Inhibition of normal human fibroblast cell line (WI 38) growth; format: functional, cell-based
In short: (§1)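 Monolayers in DMEM with 10% FBS, 2 mM L-glutamine, penicillin/streptomycin, 37 °C, 5% CO2. Cells seeded on day 0, then compounds added in 5- and 10-fold dilutions (10^-8–10^-4 M) for 72 h. MTT read-out at 570 nm. Percent growth calculated relative to time-zero and untreated OD. Quadruplicates in three experiments; IC50 by linear interpolation, highest concentration reported as ">" when not reached.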

SW-620 = assay: Inhibition of colon carcinoma cell line (SW 620) growth; format: functional, cell-based; conditions: Homo sapiens; in short: as §1
MCF7 = assay: Inhibition of breast carcinoma cell line (MCF-7) growth; format: functional, cell-based; conditions: Homo sapiens; in short: as §1
[1] = Effective concentration required to reduce plaque formation by AD-169 strain of CMV virus in Human embryonic lung cells; format: functional, cell-based
In short: (§2)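 Plaque reduction assay in human embryonic lung (HEL) cell cultures, virus input 100 plaque forming units. Viruses: CMV strains AD-169 and Davis, VZV TK+ strain OKA and TK− strain 07/1. EC50 is the concentration that reduces virus plaque formation by 50%.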

L1210 = assay: Inhibition of murine leukemia cells (L1210) growth; format: functional, cell-based; conditions: Mus musculus
HEp-2 = assay: Inhibition of laryngeal carcinoma cell line (Hep-2) growth; format: functional, cell-based; conditions: Homo sapiens; in short: as §1
[2] = Effective concentration required to reduce plaque formation by Davis strain of CMV virus in Human embryonic lung cells; format: functional, cell-based; in short: as §2
HeLa = assay: Inhibition of cervical carcinoma cell line (HeLa) growth; format: functional, cell-based; conditions: Homo sapiens; in short: as §1
HEL [3] = assay: Cytotoxic concentration to reduce the 50% cell growth of human embryonic lung cells; format: functional
Human alphaherpesvirus 3 [4] = assay: Reduction of plaque formation by VZV07/1 strain of thymidine kinase(TK-) deficient VZ virus in human embryonic lung cells; format: functional, organism-based; conditions: Human alphaherpesvirus 3, lung
MIA PaCa-2 = assay: Inhibition of pancreatic carcinoma cell line (MiaPaCa-2) growth; format: functional, cell-based; conditions: Homo sapiens; in short: as §1
Human alphaherpesvirus 3 [5] = assay: Effective concentration of compound required to reduce plaque formation by OKA strain of thymidine kinase positive VZ virus TK+ in human embryonic lung cells; format: functional, organism-based; conditions: Human alphaherpesvirus 3, lung
HEL [6] = assay: Minimum cytotoxic concentration of compound that causes alteration of cell morphology in human embryonic lung cells; format: functional
In short: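 Human embryonic lung (HEL) cells were examined microscopically. MCC is the minimum concentration that causes a detectable alteration of cell morphology.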

[7] = Homo sapiens, HEL, read-out: CC50

Compound	IC50 (MOLT-4)	IC50 (WI-38)	IC50 (SW-620)	IC50 (MCF7)	EC50 [1]	IC50 (L1210)	IC50 (HEp-2)	EC50 [2]	IC50 (HeLa)	CC50 (HEL [3]; [7])	EC50 (Human alphaherpesvirus 3 [4])	IC50 (MIA PaCa-2)	EC50 (Human alphaherpesvirus 3 [5])	MCC (HEL [6])	CC50 (HEL [3])
O=C(NC1CCCC1)C(Cc1ccccc1)NC(=O)n1nnc2ccccc21 (stereo not drawn)	61 µM	> 100 µM	> 100 µM	92 µM	> 3.2 µg/mL	68 µM	95 µM	> 3.2 µg/mL	53.8 µM	15.5 µg/mL (≈ 41.1 µM)	> 3.2 µg/mL	> 100 µM	> 3.2 µg/mL	16 µg/mL	
O=C1NC(c2ccccc2)C(=O)N1C1CCCC1 (stereo not drawn)	> 200 µM	> 100 µM	> 100 µM	22 µM	> 20 µg/mL	> 200 µM	> 100 µM	> 4 µg/mL	> 100 µM	27.4 µg/mL (≈ 112 µM)	9 µg/mL (≈ 36.8 µM)	> 100 µM	> 4 µg/mL	≥ 20 µg/mL	
O=C(NC(c1ccccc1)c1ccccc1)C(Cc1ccccc1)NC(=O)n1nnc2ccccc21 (stereo not drawn)	15 µM	14.3 µM	37.6 µM	16.3 µM	> 16 µg/mL	17 µM	40.5 µM		30.2 µM	17.3 µg/mL (≈ 36.4 µM)	> 0.13 µg/mL	23.9 µM	> 0.13 µg/mL	80 µg/mL	
O=C(NO)NC(Cc1ccccc1)C(=O)NCc1ccccc1 (stereo not drawn)	12 µM	> 100 µM	> 100 µM			17 µM	> 100 µM		> 100 µM			> 100 µM			
O=C(NO)NC(Cc1ccccc1)C(=O)NC1CCCC1 (stereo not drawn)	> 200 µM	> 100 µM	> 100 µM	> 100 µM		145 µM	> 100 µM		> 100 µM			> 100 µM			
O=C(NO)NC(C(=O)NC(c1ccccc1)c1ccccc1)c1ccccc1 (stereo not drawn)	39 µM	> 100 µM	63.7 µM	83.8 µM		18 µM	83.9 µM		42 µM			31.8 µM			
CCC(C)C(NC(=O)NO)C(=O)NC1CCCCC1 (stereo not drawn)	150 µM	> 100 µM	> 100 µM	> 100 µM		89 µM	> 100 µM		> 100 µM			> 100 µM			
O=C(NO)NC(C(=O)Nc1ccccc1)c1ccccc1 (stereo not drawn)	> 200 µM														
CCC(C)C(NC(=O)NO)C(=O)NC(c1ccccc1)c1ccccc1 (stereo not drawn)	56 µM														
CCC(C)C1NC(=O)N(Cc2ccccc2)C1=O (stereo not drawn)	> 200 µM														
CCC(C)C(NC(=O)NO)C(=O)NCc1ccccc1 (stereo not drawn)	126 µM														
O=C(NO)NC(C(=O)N1CCCCC1)c1ccccc1 (stereo not drawn)	125 µM	6.7 µM	> 100 µM	> 100 µM		80 µM	> 100 µM		> 100 µM			> 100 µM			
CCC(C)C(NC(=O)n1nnc2ccccc21)C(=O)NC1CCCCC1 (stereo not drawn)	98 µM														
CCC(C)C(NC(=O)n1nnc2ccccc21)C(=O)NC(c1ccccc1)c1ccccc1 (stereo not drawn)	79 µM														
CCC(C)C1NC(=O)N(C2CCCCC2)C1=O (stereo not drawn)	> 200 µM														
O=C(C(NC(=O)n1nnc2ccccc21)c1ccccc1)N1CCCCC1 (stereo not drawn)	82 µM	≥ 100 µM	> 100 µM	67.4 µM	> 80 µg/mL	82 µM	> 100 µM	> 80 µg/mL	> 100 µM	188 µg/mL (≈ 517 µM)	> 80 µg/mL	≥ 100 µM	> 80 µg/mL	200 µg/mL	

Compound	IC50 (MOLT-4)	IC50 (WI-38)	IC50 (SW-620)	IC50 (MCF7)	EC50 [1]	IC50 (L1210)	IC50 (HEp-2)	EC50 [2]	IC50 (HeLa)	CC50 (HEL [3]; [7])	EC50 (Human alphaherpesvirus 3 [4])	IC50 (MIA PaCa-2)	EC50 (Human alphaherpesvirus 3 [5])	MCC (HEL [6])	CC50 (HEL [3])
O=C(NO)NC(Cc1ccccc1)C(=O)NC(c1ccccc1)c1ccccc1 (stereo not drawn)	21 µM	32.8 µM	66.6 µM	43.8 µM		18 µM	61.3 µM		39.8 µM			41.1 µM			
O=C(NCC1CCCCC1)C(NC(=O)n1nnc2ccccc21)c1ccccc1 (stereo not drawn)	73 µM	> 100 µM	> 100 µM	35.6 µM	> 16 µg/mL	98 µM	68.6 µM		79.8 µM	43.4 µg/mL (≈ 111 µM)	> 3.2 µg/mL	72.7 µM	> 3.2 µg/mL	≥ 16 µg/mL	
O=C(NO)NC(Cc1ccccc1)C(=O)N1CCCC1 (stereo not drawn)	192 µM	≥ 100 µM	> 100 µM	> 100 µM		> 200 µM	≥ 100 µM		> 100 µM			> 100 µM			
O=C(NCc1ccccc1)C(Cc1ccccc1)NC(=O)n1nnc2ccccc21 (stereo not drawn)	145 µM														
O=C(NC1CCCCC1)C(Cc1ccccc1)NC(=O)n1nnc2ccccc21 (stereo not drawn)	116 µM	63.2 µM	110 µM	20.7 µM	> 16 µg/mL	126 µM	64.5 µM	> 16 µg/mL	34.3 µM	33 µg/mL (≈ 84.3 µM)		≥ 100 µM		80 µg/mL	
O=C(NO)NC(Cc1ccccc1)C(=O)NC1CCCCC1 (stereo not drawn)	19 µM	> 100 µM	100 µM	≥ 100 µM		18 µM	94.2 µM		58 µM			30.6 µM			
Nc1nc2c(ncn2COCCO)c(=O)[nH]1 [ACYCLOVIR]										200 µg/mL (≈ 888 µM)				> 400 µg/mL	200 µg/mL (≈ 888 µM)
CCC(C)C1NC(=O)N(C2CCCC2)C1=O (stereo not drawn)	> 200 µM														
O=C(NO)NC(C(=O)NCc1ccccc1)c1ccccc1 (stereo not drawn)	17 µM														
CC(C)C(NC(=O)NO)C(=O)NC1CCCC1 (stereo not drawn)	> 200 µM	> 100 µM	> 100 µM	> 100 µM		> 200 µM	33.4 µM		> 100 µM			> 100 µM			
CC(C)C(NC(=O)n1nnc2ccccc21)C(=O)NC1CCCC1 (stereo not drawn)	> 200 µM	≥ 100 µM	> 200 µM	79.3 µM	> 200 µg/mL	> 200 µM	60.3 µM	> 200 µg/mL	96.4 µM		> 200 µg/mL	> 100 µM	> 80 µg/mL	> 200 µg/mL	
CCC(C)C(NC(=O)n1nnc2ccccc21)C(=O)NC1CCCC1 (stereo not drawn)	94 µM														
CCC(C)C(NC(=O)NO)C(=O)NC1CCCC1 (stereo not drawn)	> 100 µM														
CC(C)C(NC(=O)NO)C(=O)NC1CCCCC1 (stereo not drawn)	> 100 µM	58.8 µM	> 100 µM	> 100 µM		> 100 µM	> 100 µM		> 100 µM			> 100 µM			
CCC(C)C(NC(=O)n1nnc2ccccc21)C(=O)NCc1ccccc1 (stereo not drawn)	96 µM														
